Consider 19 compounds from ChEMBL document CHEMBL1671788, “Discovery, synthesis, and structure-activity relationship development of a series of N-(4-acetamido)phenylpicolinamides as positive allosteric modulators of metabotropic glutamate receptor 4 (mGlu(4)) with CNS exposure in rats” (J Med Chem, 2011).

Holding throughout (type): functional, cell-based
For assay [1], the target named is Metabotropic glutamate receptor 4 (Rattus norvegicus, UniProt P31423). Kind of assay: Positive allosteric modulation of rat mGluR4 expressed in CHO cells coexpressing Gqi5 assessed as calcium mobilization. A general note: A change in cytosolic calcium serves as a functional read-out for many receptors and channels.
Chain of Metabotropic glutamate receptor 4 (Rattus norvegicus, UniProt P31423) (P31423 whole entry): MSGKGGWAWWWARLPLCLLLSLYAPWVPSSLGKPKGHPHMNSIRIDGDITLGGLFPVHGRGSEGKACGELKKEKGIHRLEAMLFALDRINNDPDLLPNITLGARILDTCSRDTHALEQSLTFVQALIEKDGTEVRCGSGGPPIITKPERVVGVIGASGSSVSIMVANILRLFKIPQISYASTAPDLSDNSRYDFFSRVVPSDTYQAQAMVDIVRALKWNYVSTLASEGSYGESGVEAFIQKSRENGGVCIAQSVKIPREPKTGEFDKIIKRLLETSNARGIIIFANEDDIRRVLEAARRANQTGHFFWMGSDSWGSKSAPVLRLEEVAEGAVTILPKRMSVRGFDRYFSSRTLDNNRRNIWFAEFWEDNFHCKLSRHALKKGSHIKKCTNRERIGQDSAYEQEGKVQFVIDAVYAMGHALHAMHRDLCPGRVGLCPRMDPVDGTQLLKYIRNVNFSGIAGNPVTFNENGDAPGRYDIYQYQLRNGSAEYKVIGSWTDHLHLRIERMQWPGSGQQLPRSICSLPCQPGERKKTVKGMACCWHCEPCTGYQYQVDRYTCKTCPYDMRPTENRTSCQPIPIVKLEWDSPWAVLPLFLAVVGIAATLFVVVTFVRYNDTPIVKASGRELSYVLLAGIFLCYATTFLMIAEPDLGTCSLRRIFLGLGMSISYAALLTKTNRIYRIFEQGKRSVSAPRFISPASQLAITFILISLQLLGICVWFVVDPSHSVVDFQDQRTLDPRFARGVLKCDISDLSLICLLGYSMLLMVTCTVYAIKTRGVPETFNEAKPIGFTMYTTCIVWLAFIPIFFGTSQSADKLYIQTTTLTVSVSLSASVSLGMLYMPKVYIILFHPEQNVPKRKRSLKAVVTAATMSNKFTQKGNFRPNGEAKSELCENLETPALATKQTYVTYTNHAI
The target of assay [2] is T1, Metabotropic glutamate receptor 4 (Homo sapiens, UniProt Q14833). Kind of assay: Positive allosteric modulation of human mGluR4 expressed in CHO cells coexpressing Gqi5 assessed as calcium mobilization relative to PHCCC. A digest of the protocol: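 CHO cells stably expressing human mGlu4 with Gqi5 were plated at 30,000 cells/well and grown overnight. Cells were loaded with 1 µM Fluo-4 AM for 45 min at 37 °C in HBSS/HEPES/2.5 mM probenecid buffer. […] Ca2+ fluorescence was read (ex 470, em 540 nm). Curves were fitted with a four-parameter logistic; ≥3 independent runs in triplicate.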
T1 sequence (Q14833 whole entry): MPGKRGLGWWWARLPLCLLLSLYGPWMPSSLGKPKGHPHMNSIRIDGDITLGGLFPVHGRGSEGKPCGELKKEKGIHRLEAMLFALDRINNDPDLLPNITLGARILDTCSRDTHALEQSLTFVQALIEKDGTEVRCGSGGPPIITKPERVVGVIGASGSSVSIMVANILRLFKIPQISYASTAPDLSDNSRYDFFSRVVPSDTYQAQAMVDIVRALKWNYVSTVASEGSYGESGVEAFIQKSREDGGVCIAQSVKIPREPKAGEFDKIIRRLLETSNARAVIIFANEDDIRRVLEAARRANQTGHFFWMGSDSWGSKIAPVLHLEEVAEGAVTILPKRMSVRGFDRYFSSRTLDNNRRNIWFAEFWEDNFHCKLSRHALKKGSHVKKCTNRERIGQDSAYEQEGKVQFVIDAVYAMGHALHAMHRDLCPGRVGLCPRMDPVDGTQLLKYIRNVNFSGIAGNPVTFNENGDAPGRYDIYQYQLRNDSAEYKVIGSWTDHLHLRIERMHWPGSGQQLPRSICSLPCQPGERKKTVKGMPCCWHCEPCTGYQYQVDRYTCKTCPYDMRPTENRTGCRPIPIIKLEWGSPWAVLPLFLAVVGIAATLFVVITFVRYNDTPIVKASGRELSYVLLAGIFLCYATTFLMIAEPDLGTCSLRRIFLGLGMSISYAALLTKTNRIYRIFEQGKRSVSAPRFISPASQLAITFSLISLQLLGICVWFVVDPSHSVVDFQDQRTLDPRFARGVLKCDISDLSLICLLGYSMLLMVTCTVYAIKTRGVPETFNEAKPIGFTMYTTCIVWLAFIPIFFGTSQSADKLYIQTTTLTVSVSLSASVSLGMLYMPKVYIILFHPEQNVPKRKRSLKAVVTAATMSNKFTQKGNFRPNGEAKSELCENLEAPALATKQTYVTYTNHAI

The target of assay [3] is Metabotropic glutamate receptor 4 (Rattus norvegicus) (UniProt P31423). Kind of assay: Positive allosteric modulation of rat mGluR4 expressed in CHO cells coexpressing Gqi5 assessed as calcium mobilization relative to PHCCC.
Chain of Metabotropic glutamate receptor 4 (Rattus norvegicus) (P31423 whole entry): as the sequence (P31423 whole entry) above
The target in assay [4] is T1, Metabotropic glutamate receptor 4. The assay can be described thus: Positive allosteric modulation of human mGluR4 expressed in CHO cells coexpressing Gqi5 assessed as calcium mobilization.

One may read the EC50 as the concentration that produces a half-maximal response.

In the case of `O=C(Nc1ccccc1)[C@]12C[C@H]1/C(=N\O)c1ccccc1O2`, the EC50 in assay [1] (read-out: EC50) was 2820 nM.

Take `O=C(Nc1ccc(NC(=O)c2cncs2)c(Cl)c1)c1ccccn1`: the EC50 was 1730 nM in assay [1] (read-out: EC50) and 2180 nM in assay [4] (read-out: EC50). Also, the figures for the Activity in assay [2] and in assay [3] were 86.7% and 125%, respectively.

`COc1cc(NC(=O)c2cnccn2)ccc1NC(=O)c1ccccc1Cl`: the EC50 is 1120 nM in assay [1] (read-out: EC50) and 1780 nM in assay [4] (read-out: EC50). Further, the Activity came to 74.3% in assay [2] and 112% in assay [3].

As to `COc1cc(NC(=O)c2cscn2)ccc1NC(=O)c1ccccc1Cl`, the concentration giving a half-maximal response (EC50) in assay [1] (read-out: EC50) was found to be 753 nM; in assay [4] (read-out: EC50) it was 845 nM. Also, the Activity in assay [2] stood at 86.8%; in assay [3], 132%.

Regarding `O=C(Nc1ccc(NC(=O)c2cccs2)c(Cl)c1)c1ccccn1`, the EC50 is 1130 nM in assay [1] (read-out: EC50) and 1040 nM in assay [4] (read-out: EC50). Moreover, the results for the Activity in assay [2] and in assay [3] were 57.8% and 93.8%, respectively.

Consider `O=C(Nc1ccc(NC(=O)c2ccccn2)cc1Cl)c1cc(Cl)cc(Cl)c1`, for which the EC50 in assay [1] (read-out: EC50) was found to be 2340 nM; in assay [4] (read-out: EC50) it was 2150 nM. The figures for the Activity in assay [2] and in assay [3] were 37.4% and 61%, respectively.

`CC(C)C(=O)Nc1ccc(NC(=O)c2ccccn2)cc1Cl`: the EC50 turned out to be 4820 nM in assay [1] (read-out: EC50) and 4270 nM in assay [4] (read-out: EC50). In addition, the Activity in assay [2] turned out to be 60%; in assay [3] it was 109%.

Regarding `COc1cc(NC(=O)c2cccs2)ccc1NC(=O)c1ccccc1Cl`, the results for the Activity in assay [2] and in assay [3] were 63.4% and 96.7%, respectively.

As for `O=C(Nc1ccc(NC(=O)c2ccc(F)cc2F)c(Cl)c1)c1ccccn1`, the results for the EC50 in assay [1] (read-out: EC50) and in assay [4] (cho) were 2100 nM and “Not Active”, respectively. For the same compound, the Activity turned out to be 24.6% in assay [2] and 43.5% in assay [3].

For `COc1cc(NC(=O)C2CCCCC2)ccc1NC(=O)c1ccccc1Cl`, the figures for the EC50 in assay [1] (read-out: EC50) and in assay [4] (read-out: EC50) were 1520 nM and 1120 nM, respectively. Also, the values for the Activity in assay [2] and in assay [3] were 26.9% and 43.2%, respectively.

Regarding `Cn1c(C(=O)Nc2ccc(NC(=O)c3ccccn3)cc2Cl)cc2ccccc21`, the EC50 was 2970 nM in assay [1] (read-out: EC50) and 4720 nM in assay [4] (read-out: EC50). Also, the results for the Activity in assay [2] and in assay [3] were 49.9% and 87.1%, respectively.

With `COc1cc(NC(=O)c2ccncn2)ccc1NC(=O)c1ccccc1Cl`, the EC50 in assay [1] (read-out: EC50) came out at 894 nM; in assay [4] (read-out: EC50), 1330 nM. Moreover, the Activity in assay [2] amounted to 77.9%; in assay [3], 133%.

For the compound `O=C(Nc1ccc(NC(=O)C2CCCCC2)c(Cl)c1)c1ccccn1`, the EC50 came out at 592 nM in assay [1] (read-out: EC50) and 426 nM in assay [4] (read-out: EC50). The values for the Activity in assay [2] and in assay [3] were 59.2% and 106%, respectively.

On to `COc1cc(NC(=O)C2CCCO2)ccc1NC(=O)c1ccccc1Cl` (stereo unspecified), for which the EC50 in assay [1] (read-out: EC50) was more than 10000 nM; in assay [4] (cho) it was “Not Active”. The Activity is 21.3% in assay [2] and 27.1% in assay [3].

On to `COc1ccccc1C(=O)Nc1ccc(NC(=O)c2ccccn2)cc1Cl`, for which the EC50 entry in assay [1] (cho) and in assay [4] (cho) was “Not Active” each time. Also, the figures for the Activity in assay [2] and in assay [3] were 16.4% and 19%, respectively.

On to `O=C(Nc1ccc(NC(=O)c2ccc(-c3ccccc3)o2)c(Cl)c1)c1ccccn1`, for which the EC50 in assay [1] (read-out: EC50) is 3350 nM; in assay [4] (cho), “Not Active”. Also, the values for the Activity in assay [2] and in assay [3] were 24.9% and 45.6%, respectively.

For `COc1cc(NC(=O)c2ccco2)ccc1NC(=O)c1ccccc1Cl`, the EC50 was 1010 nM in assay [1] (read-out: EC50) and 977 nM in assay [4] (read-out: EC50). The figures for the Activity in assay [2] and in assay [3] were 62.7% and 122%, respectively.

As to `O=C(Nc1ccc2c(ccn2C(=O)c2ccc(F)cc2Cl)c1)c1ccccn1`, the EC50 in assay [1] (read-out: EC50) was 1660 nM; in assay [4] (read-out: EC50), 1420 nM. For the same compound, the values for the Activity in assay [2] and in assay [3] were 71.7% and 104%, respectively.

For `O=C(Nc1ccc2c(ccn2C(=O)c2ccccn2)c1)c1ccccc1Cl`, the EC50 entry in assay [1] (cho) and in assay [4] (cho) was “Not Active” each time. Also, the Activity in assay [2] was 21.1%; in assay [3] it was 17.6%.
